The record followed here is ChEMBL document CHEMBL4390678, “Structure-Activity Relationship of Purine and Pyrimidine Nucleotides as Ecto-5'-Nucleotidase (CD73) Inhibitors” (J Med Chem, 2019).

Assay [1] deals with T1, 5'-nucleotidase (Homo sapiens, UniProt P21589). Put plainly: Inhibition of recombinant human C-terminal His-tagged soluble form of CD73 expressed in baculovirus infected Sf9 insect cells using [2,8-3H]AMP as substrate measured after 25 mins by scintillation counting method. An outline of the steps:
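Soluble human CD73 lacking the GPI signal, with a C-terminal 6xHis tag, secreted from baculovirus-infected Sf9 cells and purified on Ni-NTA; 0.365 ng per vial. […] Product separated by lanthanum chloride precipitation and filtration, then scintillation counted.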

Assay [2] concerns the target T2, 5'-nucleotidase (Rattus norvegicus) (UniProt P21588).
T2 sequence (whole entry): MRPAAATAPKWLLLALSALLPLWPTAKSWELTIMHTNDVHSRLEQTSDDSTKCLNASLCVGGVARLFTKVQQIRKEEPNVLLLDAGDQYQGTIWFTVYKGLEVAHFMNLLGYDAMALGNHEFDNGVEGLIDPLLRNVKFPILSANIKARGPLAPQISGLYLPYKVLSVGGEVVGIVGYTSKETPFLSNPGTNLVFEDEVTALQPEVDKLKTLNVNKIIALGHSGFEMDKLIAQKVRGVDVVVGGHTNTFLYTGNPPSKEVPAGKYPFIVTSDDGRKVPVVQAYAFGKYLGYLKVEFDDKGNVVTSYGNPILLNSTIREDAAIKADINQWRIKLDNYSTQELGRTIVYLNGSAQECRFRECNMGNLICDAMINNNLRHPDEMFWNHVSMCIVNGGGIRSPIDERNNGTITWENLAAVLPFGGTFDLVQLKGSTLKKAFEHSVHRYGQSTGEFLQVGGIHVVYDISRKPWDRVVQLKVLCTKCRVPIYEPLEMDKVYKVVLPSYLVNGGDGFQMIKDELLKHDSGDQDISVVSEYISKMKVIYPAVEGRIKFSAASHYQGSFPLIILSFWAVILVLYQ
Put plainly: Inhibition of recombinant rat C-terminal His-tagged soluble form of CD73 expressed in baculovirus infected Sf9 insect cells at 1 uM using [2,8-3H]AMP as substrate measured after 25 mins by scintillation counting method relative to control. An outline of the steps: (§1)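 Enzyme is soluble rat CD73 from Sf9 cells, 1.63 ng per vial, in 25 mM Tris, 140 mM NaCl, 25 mM NaH2PO4, pH 7.4. […] Stopped by LaCl3 precipitation and GF/B filtration, then counted. Each compound first screened at 1 µM.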

Assay [3] addresses T3, 5'-nucleotidase (Rattus norvegicus, UniProt P21588).
T3 sequence (P21588 whole entry): T2 sequence (whole entry)
Put plainly: Inhibition of recombinant rat C-terminal His-tagged soluble form of CD73 expressed in baculovirus infected Sf9 insect cells using [2,8-3H]AMP as substrate measured after 25 mins by scintillation counting method. An outline of the steps:
as §1

In assay [4] the target is T1, 5'-nucleotidase. Put plainly: Inhibition of CD73 in human MDA-MB-231 cell membranes using [2,8-3H]AMP as substrate measured after 25 mins by scintillation counting method. The method, boiled down: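 MDA-MB-231 membranes (7.4 ng protein per vial) in 25 mM Tris, 140 mM NaCl, 25 mM NaH2PO4, pH 7.4. […] Stopped with cold LaCl3/acetate buffer pH 4.0 and filtered on GF/B. Background-subtracted and normalized to the uninhibited control.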

In assay [5] the target is T1, 5'-nucleotidase. Put plainly: Inhibition of CD73 in human tonsils at 100 nM using AMP as substrate preincubated for 30 mins followed by substrate addition and measured after 45 mins by lead nitrate-based histochemical analysis. An outline of the steps:
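Tonsil cryosections pre-incubated 30 min in Trizma-maleate sucrose buffer (pH 7.4) with 2 mM levamisole and inhibitor. […] Deposit developed with 0.5% (NH4)2S and quantified as grayscale mean pixel intensity of five germinal centers versus control (ANOVA, Dunnett).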

Assay [6] is filed under the species Homo sapiens. Put plainly: Inhibition of cytosolic nucleotidase in MaMel.65-CD73 cell cytosolic extract (unknown origin) at 100 uM using AMP as substrate preincubated for 5 mins followed by substrate addition and measured after 60 mins by malachite green oxalate dye based colorimetric method relative to control. An outline of the steps: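 Cytosolic extract of CRISPR CD73-knockout MaMel.65 melanoma cells, 15.25 µg, in 50 mM Tris pH 7.0 with 100 mM KCl and 5 mM MgCl2. […] After 60 min, heat-stopped at 95°C. Released phosphate read with malachite green/molybdate at 600 nm. Levamisole 1 mM plus NaF 5 mM served as positive control. Three experiments in duplicate.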

In the next assay the target is T4, P2Y purinoceptor 14 (Homo sapiens, UniProt Q15391).
T4 sequence (Q15391 whole entry): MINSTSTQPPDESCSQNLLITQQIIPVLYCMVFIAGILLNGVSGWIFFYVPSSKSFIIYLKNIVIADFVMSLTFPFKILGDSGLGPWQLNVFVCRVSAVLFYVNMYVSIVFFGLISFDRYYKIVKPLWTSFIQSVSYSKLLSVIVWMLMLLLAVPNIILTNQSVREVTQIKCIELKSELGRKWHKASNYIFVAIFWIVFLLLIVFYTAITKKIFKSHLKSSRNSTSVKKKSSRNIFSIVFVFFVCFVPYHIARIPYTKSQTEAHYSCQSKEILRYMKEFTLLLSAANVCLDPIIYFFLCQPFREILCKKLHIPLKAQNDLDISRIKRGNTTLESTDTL
Put plainly: Displacement of 6-Amino-9-(2-carboxy-4-((6-(4-(4-(4-(4-(3-carboxy-6-(4-(trifluoromethyl)phenyl)-naphthalen-1-yl)phenyl)piperidin-1-yl)butyl)-1H-1,2,3-triazol-1-yl)hexyl)carbamoyl)-phenyl)-3-iminio-5-sulfo-3H-xanthene-4-sulfonate from recombinant human P2Y14 receptor expressed in CHO cells preincubated for 30 mins followed by tracer addition and measured after 30 mins by flow cytometry. Type of assay: cell-based.

Assay [7] addresses T5, P2Y purinoceptor 6 (Homo sapiens, UniProt Q15077). Put plainly: Agonist activity at human P2Y6 receptor expressed in human 1321N1 cells assessed as induction of calcium mobilization at 3 uM by calcium-4 dye based FLIPR assay relative to control. It counts as functional, cell-based.
Assay [8] concerns the target T1, 5'-nucleotidase. Put plainly: Inhibition of CD73 in human tonsils using AMP as substrate preincubated for 30 mins followed by substrate addition and measured after 45 mins by lead nitrate-based histochemical analysis. An outline of the steps: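 Human tonsil cryosections pre-incubated 30 min in Trizma-maleate sucrose buffer (40 mM Trizma maleate, 0.25 M sucrose, pH 7.4) with 2 mM levamisole plus inhibitor at 1, 10 or 100 nM. […] Pi deposit developed with 0.5% (NH4)2S. Read-out is mean grayscale pixel intensity of five matched germinal centers versus untreated control. One-way ANOVA with Dunnett's test.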

The target in assay [9] is T6, P2Y purinoceptor 14 (Homo sapiens) (UniProt Q15391).
T6 sequence (whole entry): T4 sequence (Q15391 whole entry)
Put plainly: Displacement of 6-Amino-9-(2-carboxy-4-((6-(4-(4-(4-(4-(3-carboxy-6-(4-(trifluoromethyl)phenyl)-naphthalen-1-yl)phenyl)piperidin-1-yl)butyl)-1H-1,2,3-triazol-1-yl)hexyl)carbamoyl)-phenyl)-3-iminio-5-sulfo-3H-xanthene-4-sulfonate from recombinant human P2Y14 receptor expressed in CHO cells at 3 uM preincubated for 30 mins followed by tracer addition and measured after 30 mins by flow cytometry. It counts as cell-based. For orientation: Flow cytometry measures light scatter and fluorescence of single cells or particles in a stream.

Assay [10] deals with T5, P2Y purinoceptor 6. Put plainly: Agonist activity at human P2Y6 receptor expressed in human 1321N1 cells assessed as induction of calcium mobilization by calcium-4 dye based FLIPR assay. Type of assay: functional, cell-based.
The species named for assay [11] is Homo sapiens. Put plainly: Inhibition of cytosolic nucleotidase in MaMel.65-CD73 cell cytosolic extract (unknown origin) at 5 mM using AMP as substrate preincubated for 5 mins followed by substrate addition and measured after 60 mins in presence of levamisole by malachite green oxalate dye based colorimetric method relative to control. An outline of the steps:
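Cytosolic extract (15.25 µg) from CRISPR CD73-knockout melanoma cells in 50 mM Tris pH 7.0, 100 mM KCl, 5 mM MgCl2. […] Released phosphate read by malachite green/molybdate absorbance at 600 nm. Levamisole 1 mM plus NaF 5 mM as positive control; three independent experiments in duplicate.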

For assay [12], the species on record is Homo sapiens. The note with it: 1 mM.

SMILES strings stand for the structures. Activity calls are given as the source filed them. The calls are words filed in the database; no cut-off is given here. Where only a bound is given, the exact number is not on record here.

T1 sequence (P21589 whole entry): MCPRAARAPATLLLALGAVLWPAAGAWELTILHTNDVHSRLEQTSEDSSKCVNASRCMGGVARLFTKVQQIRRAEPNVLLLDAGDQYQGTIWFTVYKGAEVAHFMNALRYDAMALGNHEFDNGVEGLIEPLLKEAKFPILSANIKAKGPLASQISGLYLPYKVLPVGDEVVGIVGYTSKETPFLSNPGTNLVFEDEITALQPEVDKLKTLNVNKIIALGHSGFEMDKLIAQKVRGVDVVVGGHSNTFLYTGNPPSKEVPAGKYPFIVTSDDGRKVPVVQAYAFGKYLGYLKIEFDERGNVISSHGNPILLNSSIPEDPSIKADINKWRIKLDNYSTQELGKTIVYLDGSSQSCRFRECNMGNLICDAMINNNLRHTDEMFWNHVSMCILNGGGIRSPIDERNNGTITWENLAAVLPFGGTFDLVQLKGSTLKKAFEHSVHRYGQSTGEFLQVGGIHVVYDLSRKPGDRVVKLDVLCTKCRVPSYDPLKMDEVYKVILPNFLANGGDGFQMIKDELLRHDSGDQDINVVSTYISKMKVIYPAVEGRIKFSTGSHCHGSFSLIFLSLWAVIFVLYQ
T5 sequence (Q15077 whole entry): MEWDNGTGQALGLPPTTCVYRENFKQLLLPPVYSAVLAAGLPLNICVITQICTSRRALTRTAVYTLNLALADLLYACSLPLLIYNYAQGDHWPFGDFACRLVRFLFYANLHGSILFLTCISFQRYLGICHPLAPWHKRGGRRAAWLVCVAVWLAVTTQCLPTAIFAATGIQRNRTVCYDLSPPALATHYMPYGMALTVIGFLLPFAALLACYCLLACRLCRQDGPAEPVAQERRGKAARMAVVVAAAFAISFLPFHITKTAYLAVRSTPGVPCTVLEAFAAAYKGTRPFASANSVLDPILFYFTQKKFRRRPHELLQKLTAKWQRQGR

For orientation: Ki means a dissociation constant, usually derived from enzyme kinetics or from competition with a known ligand. In general, inhibition refers to the relative decrease from the control value, in per cent. As for `O=c1[nH]/c(=N/OCc2ccccc2)c(F)cn1[C@@H]1O[C@H](COP(=O)(O)CP(=O)(O)O)[C@@H](O)[C@H]1O`, the Ki came out at 15.9 nM on 5'-nucleotidase [1], 85.1 nM on 5'-nucleotidase [3] and 16.6 nM on 5'-nucleotidase [4]. Further, in assay [2], the inhibition was over 50%.
On to `Nc1ncnc2c1ncn2[C@@H]1O[C@H](COP(=O)(O)CP(=O)(O)O)[C@@H](O)[C@H]1O` [PHOSPHOMETHYLPHOSPHONIC ACID ADENOSYL ESTER], for which the inhibition result on 5'-nucleotidase [5] was “Active”. Also, the inhibition in [2] was over 50%. On 5'-nucleotidase [3], the Ki was 167 nM.
Take `O=c1[nH]/c(=N/OCc2ccc3ccccc3c2)ccn1[C@@H]1O[C@H](COP(=O)(O)CP(=O)(O)O)[C@@H](O)[C@H]1O`: the Ki was 6.88 nM at 5'-nucleotidase [1], 18.8 nM at 5'-nucleotidase [3] and 6.29 nM on 5'-nucleotidase [4]. In addition, the inhibition in assay [2] was over 50%; in the assay listed under Homo sapiens [6], -5%.
One may read the IC50 as the concentration needed to halve the response being measured. One may read the EC50 as the concentration giving half of the maximal effect. Regarding `Cn1c(=NOCc2ccccc2)ccn([C@@H]2O[C@H](COP(=O)(O)CP(=O)(O)O)[C@@H](O)[C@H]2O)c1=O`, the IC50 on P2Y purinoceptor 14 is over 3 µM. Besides, the Activity on P2Y purinoceptor 6 [7] is 3.6%. Moreover, the inhibition result on 5'-nucleotidase [8] was “Dose-dependent effect”; in [2], over 50%; in the assay filed under Homo sapiens [6], -2%. Also, the inhibition entry in assay [9] is “inactive”. The figures for the Ki at 5'-nucleotidase [3] and on 5'-nucleotidase [4] were 3.67 nM and 7.96 nM, respectively. Further, the EC50 on P2Y purinoceptor 6 [10] is over 3000 nM.
As for `O=c1[nH]c(=O)n([C@@H]2O[C@H](COP(=O)(O)CP(=O)(O)O)[C@@H](O)[C@H]2O)cc1F`, on P2Y purinoceptor 14, the IC50 turned out to be 0.362 µM. Moreover, the results for the Ki on 5'-nucleotidase [1], on 5'-nucleotidase [3] and at 5'-nucleotidase [4] were 5.33 nM, 14.8 nM and 4.51 nM, respectively. Moreover, the inhibition in assay [2] is over 50%; in the assay filed under Homo sapiens [6] it was 4%. In addition, at P2Y purinoceptor 6 [10], the EC50 was 203 nM.
With `[F-].[Na+]`, in the assay listed under Homo sapiens [11], the inhibition was determined as 70%.
Turning to `c1ccc([C@H]2CN3CCSC3=N2)cc1`, the inhibition in the assay listed under Homo sapiens [12] came to 70%.
On to `O=C(Nc1ccn([C@@H]2O[C@H](COP(=O)(O)CP(=O)(O)O)[C@@H](O)[C@H]2O)c(=O)n1)c1ccccc1`, for which the half-maximal inhibitory concentration (IC50) on P2Y purinoceptor 14 was found to be 6.66 µM. For the same compound, the results for the Ki on 5'-nucleotidase [1], at 5'-nucleotidase [3] and at 5'-nucleotidase [4] were 4.58 nM, 13.9 nM and 5.68 nM, respectively. Further, the inhibition is over 50% in assay [2] and -3% in the assay filed under Homo sapiens [6]. At P2Y purinoceptor 6 [10], the EC50 is 1390 nM.
As to `O=c1ccn([C@@H]2O[C@H](COP(=O)(O)CP(=O)(O)O)[C@@H](O)[C@H]2F)c(=O)[nH]1`, the inhibition in assay [2] is 11%. Moreover, the Ki on 5'-nucleotidase [3] is over 1000 nM.
On to `Nc1ncnc2c1ncn2[C@@H]1O[C@H](CO)[C@@H](OP(=O)(O)CP(=O)(O)O)[C@H]1N`, for which, in assay [2], the inhibition is 8%. Further, the Ki on 5'-nucleotidase [3] is over 1000 nM.
As for `Nc1ccnc2c1ncn2[C@@H]1O[C@H](COP(=O)(O)CP(=O)(O)O)[C@@H](O)[C@H]1O`, the inhibition in [2] was 36%. Also, the Ki on 5'-nucleotidase [3] is over 1000 nM.
The corresponding values for `O=c1[nH]c(=O)n([C@@H]2O[C@H](COP(=O)(O)CP(=O)(O)O)[C@@H](O)[C@H]2O)cc1Cl` are over 50% and 86.7 nM.
